“Also recorded” adds a separate entry of the source.
Columns and labels:
[1] = test system: i.c.v. Aβ1–42-injected C57BL/6 mice; assay: Spontaneous alternation T-maze in i.c.v. Aβ1–42-injected mice; format: in vivo, mouse; conditions: for T-maze alternation rate: mouse, in vivo, po, 250 mg/kg
[2] = test system: glyoxalase pathway (D-lactate); assay: Brain D-lactate measurement; format: in vivo, mouse; conditions: wild type C57BL/6 mice, 500 mg/kg oral, multiple time points
[3] = test system: glyoxalase enzyme pathway (AGE content); assay: Brain advanced glycation endproducts; format: in vivo, mouse; conditions: i.c.v. Aβ-injected mice, 250 mg/kg oral
brain GSH = assay: Quantitation of GSH in brain of i.c.v. Aβ-injected mice; format: in vivo, mouse; conditions: 250 mg/kg oral
[4] = Stability in mouse plasma; format: in vitro ADME; conditions: mouse plasma (CD-1), 1 μM, 37 °C
How it was run: (§1)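 Test compound at 1 μM final was incubated at 37 °C in CD-1 mouse plasma, or in simulated gastric or intestinal fluid made per the USP National Formulary. Samples were taken at 0, 5, 15, 30, 60, 120 and 240 min and quenched with 3 volumes of acetonitrile/1% formic acid, then centrifuged. Prodrug and released parent were measured by HPLC-UV (Fmoc-Cl derivatization, 254 nm) and/or LC-MS/MS (MRM), and t1/2 was calculated.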

[5] = Stability in simulated gastric fluid; format: in vitro ADME
How it was run: as §1

[6] = Stability in mouse liver homogenate; format: in vitro ADME; conditions: for Half-life, tissue homogenate liver: mouse liver homogenate, 1 μM, 37 °C
[7] = Stability in simulated intestinal fluid; format: in vitro ADME; conditions: SIF, 1 μM, 37 °C
How it was run: as §1

[8] = Conversion of prodrugs into ψ-GSH in brain homogenate; format: in vitro ADME, mouse; conditions: freshly prepared brain homogenates containing proteinase inhibitors
GFAP and Iba1 staining = format: in vivo, mouse; conditions: i.c.v. Aβ-injected mice, 250 mg/kg oral
[9] = Stability in mouse brain homogenate; format: in vitro ADME; conditions: 1 μM, 37 °C
[10] = Conversion of prodrugs into ψ-GSH in liver homogenate; format: in vitro ADME, mouse; conditions: liver homogenates
[11] = Brain and plasma distribution study in CD-1 mice; format: in vivo, mouse; conditions: CD1 mice

Molecule | conversion into / release of ψ-GSH in brain homogenate [8] | conversion into / release of ψ-GSH in liver homogenate [10] | T-maze alternation rate [1] | brain total AGE content versus Aβ1–42 group [3] | brain reduced GSH compared to the Aβ-only group (brain GSH) | Half-life, plasma [4] | Half-life, tissue homogenate liver [6] | Iba1 staining in dorsal hippocampus (GFAP and Iba1 staining) | other results
N-Ethyloxycarbonyl-γ-L-Glz[-L-Cys(SCOOEt)-Gly-OH]-OH [prodrug 7] | detected | detected | effective in improving the alternation behavior | significantly reduced | significantly increased | 113.6 h | 1.30 h | significantly reduced | T-maze repetitive arm entries ([1]; oral treatment, 250 mg/kg once a day, Aβ-only 3.22 ± 0.27): 1.00 ± 0.31; brain D-lactate release [2]: immediate spike; Half-life, GI tract gastric phase ([5]; SGF, 1 μM, 37 °C): 17.96 h; Half-life, GI tract intestinal phase [7]: 24.24 h; GFAP staining in dorsal hippocampus (GFAP and Iba1 staining): significant reduction; astrocytic and microglial reactivity (GFAP, Iba1) in dentate gyrus (GFAP and Iba1 staining): Mitigation; Half-life, tissue homogenate brain [9]: 9.79 h
CCOC(=O)SC[C@H](NC(=O)NC[C@H](N)C(=O)OC1CCCC1)C(=O)NCC(=O)OC1CCCC1 [prodrug 6, NH2-γ-L-Glz[-L-Cys(SCOOEt)-Gly-OcPe]-OcPe] | relatively higher and sustained release | relatively higher and sustained release |  |  |  |  |  |  | major metabolite in liver homogenate incubates ([6]; liver homogenate): thiocarbonate cleavage product
CC(=O)SC[C@H](NC(=O)NC[C@H](N)C(=O)O)C(=O)NCC(=O)O [prodrug 1, NH2-γ-L-Glz[-L-Cys(SAc)-Gly-OH]-OH] |  |  |  |  |  |  |  |  | half-life at 1 μM ([5]; simulated gastric fluid (SGF)): ~24 h
NH2-γ-L-Glz[-L-Thz-Gly-OH]-OH [prodrug 4] |  |  |  |  |  | 30.64 h | 115.5 h |  | 
Cl.N[C@@H](CNC(=O)N[C@@H](CS)C(=O)NCC(=O)OC1CCCC1)C(=O)OC1CCCC1 [prodrug 5, HCl.NH2-γ-L-Glz[-L-Cys(SH)-Gly-OcPe]-OcPe] | relatively higher and sustained release; also recorded: detected | relatively higher and sustained release; also recorded: detected | effective in improving the alternation behavior | significantly reduced | significantly increased |  |  | significantly reduced | plasma Cmax versus ψ-GSH ([11]; 250 mg/kg oral, comparison ψ-GSH 500 mg/kg i.p.): increased Cmax; brain levels of ψ-GSH after prodrug administration versus ψ-GSH treatment ([11]; prodrug 250 mg/kg oral vs ψ-GSH 500 mg/kg i.p.): lower than; relative brain AUC ([11]; prodrug 250 mg/kg oral, 2-6 h): 1.22 nmol·h/mg tissue

From PMC9662183 (Journal of medicinal chemistry, 2022)
